According to ChEMBL document CHEMBL4118021, “Studies of TAK1-centered polypharmacology with novel covalent TAK1 inhibitors” (Bioorg Med Chem, 2017):
Active and inactive are the calls of the source.

Legend:
[1] = target: Tyrosine-protein kinase receptor UFO (Homo sapiens) (UniProt P30530); experiment: Inhibition of AXL in human SKCO1 cells at 1 uM after 4 hrs using biotin labeled NCMLNENMSVCVADFGLSKK probe by mass-spectrometric analysis relative to control; format: cell-based
[2] = target: Receptor-type tyrosine-protein kinase FLT3 (Homo sapiens) (UniProt P36888); experiment: Inhibition of human FLT3 (592 to 969 residues) expressed in bacterial expression system assessed as enzyme activity at 1 uM by KINOMEScan assay relative to control; parameters: scale not given: the % may be the effect or the level left
Sequence of Receptor-type tyrosine-protein kinase FLT3 (Homo sapiens) (P36888 whole entry, the tested form may be a part): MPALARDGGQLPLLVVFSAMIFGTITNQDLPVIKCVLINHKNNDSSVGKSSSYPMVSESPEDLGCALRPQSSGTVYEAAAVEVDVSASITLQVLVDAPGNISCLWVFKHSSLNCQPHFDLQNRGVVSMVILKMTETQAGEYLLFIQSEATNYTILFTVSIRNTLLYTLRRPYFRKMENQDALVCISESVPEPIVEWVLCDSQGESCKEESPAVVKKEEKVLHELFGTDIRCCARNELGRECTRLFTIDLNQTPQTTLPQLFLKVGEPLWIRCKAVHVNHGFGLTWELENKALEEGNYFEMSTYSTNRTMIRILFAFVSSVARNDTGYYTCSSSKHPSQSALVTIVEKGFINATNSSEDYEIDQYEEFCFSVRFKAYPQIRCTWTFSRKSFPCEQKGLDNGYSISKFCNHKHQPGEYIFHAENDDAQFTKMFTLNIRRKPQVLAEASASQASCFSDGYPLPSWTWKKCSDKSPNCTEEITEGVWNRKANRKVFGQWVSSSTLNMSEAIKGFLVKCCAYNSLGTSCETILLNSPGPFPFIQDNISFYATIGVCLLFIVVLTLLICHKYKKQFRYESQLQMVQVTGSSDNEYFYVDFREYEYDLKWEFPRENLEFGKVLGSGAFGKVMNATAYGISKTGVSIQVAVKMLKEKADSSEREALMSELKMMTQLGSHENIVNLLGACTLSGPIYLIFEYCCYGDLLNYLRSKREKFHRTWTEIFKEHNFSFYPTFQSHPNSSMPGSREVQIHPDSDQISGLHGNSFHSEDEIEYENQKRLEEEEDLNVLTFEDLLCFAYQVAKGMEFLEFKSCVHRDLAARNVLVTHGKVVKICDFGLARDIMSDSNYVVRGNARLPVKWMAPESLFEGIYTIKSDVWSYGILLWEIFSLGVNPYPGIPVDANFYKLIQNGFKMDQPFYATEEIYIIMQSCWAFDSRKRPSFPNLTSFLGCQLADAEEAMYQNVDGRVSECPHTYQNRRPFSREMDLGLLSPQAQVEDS
Procedure, shortened: (§1)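 In vitro ATP-site competition binding assay across a panel of 456 kinases, with compound tested at 1 and 10 μM.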

[3] = target: Receptor-type tyrosine-protein kinase FLT3 (Homo sapiens) (UniProt P36888); experiment: Inhibition of human FLT3 (592 to 969 residues) expressed in bacterial expression system assessed as enzyme activity at 10 uM by KINOMEScan assay relative to control; parameters: scale not given: the % may be the effect or the level left; procedure, shortened: as §1
[4] = target: Mast/stem cell growth factor receptor Kit (Homo sapiens) (UniProt P10721); experiment: Inhibition of human KIT (571 to 952 residues) expressed in bacterial expression system assessed as enzyme activity at 10 uM by KINOMEScan assay relative to control; parameters: scale not given: the % may be the effect or the level left; procedure, shortened: as §1
Sequence of Mast/stem cell growth factor receptor Kit (Homo sapiens) (P10721 whole entry, the tested form may be a part): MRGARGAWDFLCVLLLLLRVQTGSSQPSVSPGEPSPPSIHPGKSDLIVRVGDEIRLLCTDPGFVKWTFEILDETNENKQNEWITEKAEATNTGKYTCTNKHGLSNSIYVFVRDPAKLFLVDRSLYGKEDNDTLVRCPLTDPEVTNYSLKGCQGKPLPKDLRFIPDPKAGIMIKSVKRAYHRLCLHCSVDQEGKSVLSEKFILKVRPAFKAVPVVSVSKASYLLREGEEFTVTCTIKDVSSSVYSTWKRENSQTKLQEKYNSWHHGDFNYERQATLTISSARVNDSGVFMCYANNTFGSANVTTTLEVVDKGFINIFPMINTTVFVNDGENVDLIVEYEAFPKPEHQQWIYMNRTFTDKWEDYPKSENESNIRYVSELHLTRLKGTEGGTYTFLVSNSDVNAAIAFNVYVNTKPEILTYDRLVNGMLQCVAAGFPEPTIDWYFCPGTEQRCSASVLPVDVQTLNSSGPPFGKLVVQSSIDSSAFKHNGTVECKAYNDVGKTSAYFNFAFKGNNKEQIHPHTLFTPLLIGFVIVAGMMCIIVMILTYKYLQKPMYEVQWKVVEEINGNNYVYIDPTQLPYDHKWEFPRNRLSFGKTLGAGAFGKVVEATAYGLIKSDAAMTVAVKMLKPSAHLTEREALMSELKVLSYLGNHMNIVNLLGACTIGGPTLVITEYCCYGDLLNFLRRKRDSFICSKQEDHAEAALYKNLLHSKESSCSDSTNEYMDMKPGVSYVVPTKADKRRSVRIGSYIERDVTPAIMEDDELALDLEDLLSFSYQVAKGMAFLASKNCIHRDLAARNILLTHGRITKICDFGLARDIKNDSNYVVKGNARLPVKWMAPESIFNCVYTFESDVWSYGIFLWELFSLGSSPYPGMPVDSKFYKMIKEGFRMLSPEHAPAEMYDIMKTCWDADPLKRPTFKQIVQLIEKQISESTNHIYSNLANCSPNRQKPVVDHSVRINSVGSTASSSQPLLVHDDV

[5] = target: BMP-2-inducible protein kinase (Homo sapiens) (UniProt Q9NSY1); experiment: Inhibition of human BIKE (34 to 329 residues) expressed in bacterial expression system assessed as enzyme activity at 10 uM by KINOMEScan assay relative to control; parameters: scale not given: the % may be the effect or the level left
Procedure, shortened: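 In vitro ATP-site competition binding assay (KinomeScan) across a panel of 456 kinases. Compound was tested at 1 and 10 μM. The read-out is the binding inhibition score relative to control.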

[6] = target: Translocon-associated protein subunit delta (Homo sapiens) (UniProt P51571); experiment: Binding affinity to SSR4 in human NCI-H23 cells at 1 uM by mass spectrometry based pull down assay; format: cell-based
Sequence of Translocon-associated protein subunit delta (Homo sapiens) (P51571 whole entry): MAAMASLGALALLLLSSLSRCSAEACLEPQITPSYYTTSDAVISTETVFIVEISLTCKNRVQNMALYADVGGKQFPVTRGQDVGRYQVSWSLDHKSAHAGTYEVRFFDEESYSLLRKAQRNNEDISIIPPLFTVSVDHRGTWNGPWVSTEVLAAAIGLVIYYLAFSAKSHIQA

[7] = target: T1, 80S Ribosome (Homo sapiens) (UniProt P08865+P42677+P62753+P15880+P23396+P61247+P62701+P22090+P46782+P62081+P62241+P46781+P46783+P62280+P25398+P62277+P62263+P62841+P62244+P62249+P08708+P62269+P39019+P60866+P63220+P62266+P62847+P62851+P62854+P62979+P62857+P62273+P62861+P39023+P36578+P46777+Q02878+P18124+P62424+P62917+P32969+P27635+P62906+P62913+P30050+P26373+P40429+P50914+P61313+P18621+Q07020+Q02543+P84098+P46778+P35268+P62829+P62750+P83731+P61254+P61353+P46776+P46779+P47914+P62888+P62899+P62910+P49207+P42766+P18077+Q9Y3U8+P83881+P61927+P61513+P63173+P62891+P62945+P05388+P05386); experiment: Binding affinity to RPL23A in human NCI-H23 cells at 1 uM by mass spectrometry based pull down assay; format: cell-based
[8] = target: T2, Serine/threonine-protein kinase 4 (Homo sapiens) (UniProt Q13043); experiment: Binding affinity to STK4 in human NCI-H23 cells at 1 uM by mass spectrometry based pull down assay; format: cell-based
T2 sequence (whole entry): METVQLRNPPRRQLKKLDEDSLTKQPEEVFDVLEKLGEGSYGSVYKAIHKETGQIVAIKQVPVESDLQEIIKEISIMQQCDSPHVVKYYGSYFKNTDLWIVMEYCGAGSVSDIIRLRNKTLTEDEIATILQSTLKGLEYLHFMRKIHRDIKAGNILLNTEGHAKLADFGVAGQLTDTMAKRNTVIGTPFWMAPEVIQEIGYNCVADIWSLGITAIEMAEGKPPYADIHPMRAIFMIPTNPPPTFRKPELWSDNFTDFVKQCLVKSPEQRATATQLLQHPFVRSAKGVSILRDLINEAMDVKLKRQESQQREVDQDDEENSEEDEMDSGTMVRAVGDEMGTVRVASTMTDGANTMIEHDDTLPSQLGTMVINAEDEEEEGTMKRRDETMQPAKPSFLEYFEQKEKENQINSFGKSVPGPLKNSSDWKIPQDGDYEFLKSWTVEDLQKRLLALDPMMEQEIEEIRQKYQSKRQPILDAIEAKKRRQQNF

[9] = system: NCI-H23; experiment: Binding affinity to PTGES3L-AARSD1 in human NCI-H23 cells at 1 uM by mass spectrometry based pull down assay; format: cell-based
[10] = target: T1, 80S Ribosome (Homo sapiens); experiment: Binding affinity to RPL26 in human NCI-H23 cells at 1 uM by mass spectrometry based pull down assay; format: cell-based
[11] = target: Aspartyl aminopeptidase (Homo sapiens) (UniProt Q9ULA0); experiment: Binding affinity to DNPEP in human NCI-H23 cells at 1 uM by mass spectrometry based pull down assay; format: cell-based
[12] = target: T3, Dual specificity mitogen-activated protein kinase kinase 6 (Homo sapiens) (UniProt P52564); experiment: Binding affinity to MAP2K6 in human NCI-H23 cells at 1 uM by mass spectrometry based pull down assay; format: cell-based
T3 sequence (whole entry): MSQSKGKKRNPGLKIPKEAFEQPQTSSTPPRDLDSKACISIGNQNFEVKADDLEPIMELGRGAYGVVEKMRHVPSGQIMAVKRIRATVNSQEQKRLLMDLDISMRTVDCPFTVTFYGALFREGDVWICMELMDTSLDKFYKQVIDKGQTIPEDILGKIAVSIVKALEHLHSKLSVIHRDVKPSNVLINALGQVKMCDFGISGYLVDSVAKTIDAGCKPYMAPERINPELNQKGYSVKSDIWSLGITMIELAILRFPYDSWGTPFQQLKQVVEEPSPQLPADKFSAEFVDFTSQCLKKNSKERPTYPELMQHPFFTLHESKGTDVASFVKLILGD

[13] = target: Peroxiredoxin-6 (Homo sapiens) (UniProt P30041); experiment: Binding affinity to PRDX6 in human NCI-H358 cells at 1 uM by mass spectrometry based pull down assay; format: cell-based
Sequence of Peroxiredoxin-6 (Homo sapiens) (P30041 whole entry): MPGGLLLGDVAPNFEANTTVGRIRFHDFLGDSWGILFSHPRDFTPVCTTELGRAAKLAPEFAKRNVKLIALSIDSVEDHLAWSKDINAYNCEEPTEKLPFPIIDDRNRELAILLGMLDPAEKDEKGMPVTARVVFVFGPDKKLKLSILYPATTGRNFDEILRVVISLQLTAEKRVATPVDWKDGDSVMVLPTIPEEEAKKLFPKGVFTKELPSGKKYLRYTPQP

[14] = target: Acylamino-acid-releasing enzyme (Homo sapiens) (UniProt P13798); experiment: Binding affinity to APEH in human NCI-H358 cells at 1 uM by mass spectrometry based pull down assay; format: cell-based
[15] = target: Glyoxalase domain-containing protein 4 (Homo sapiens) (UniProt Q9HC38); experiment: Binding affinity to GLOD4 in human NCI-H358 cells at 1 uM by mass spectrometry based pull down assay; format: cell-based
Sequence of Glyoxalase domain-containing protein 4 (Homo sapiens) (Q9HC38 whole entry, the tested form may be a part): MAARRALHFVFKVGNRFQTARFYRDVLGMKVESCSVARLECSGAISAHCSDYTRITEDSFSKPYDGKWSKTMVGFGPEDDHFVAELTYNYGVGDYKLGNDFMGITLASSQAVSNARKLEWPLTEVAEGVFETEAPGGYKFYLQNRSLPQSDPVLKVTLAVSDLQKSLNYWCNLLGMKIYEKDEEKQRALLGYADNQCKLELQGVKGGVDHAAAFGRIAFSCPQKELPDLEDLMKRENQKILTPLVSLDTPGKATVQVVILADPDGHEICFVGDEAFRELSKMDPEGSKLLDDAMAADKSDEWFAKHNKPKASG

[16] = target: Glutamate--cysteine ligase catalytic subunit (Homo sapiens) (UniProt P48506); experiment: Binding affinity to GCLC in human NCI-H358 cells at 1 uM by mass spectrometry based pull down assay; format: cell-based
Sequence of Glutamate--cysteine ligase catalytic subunit (Homo sapiens) (P48506 whole entry): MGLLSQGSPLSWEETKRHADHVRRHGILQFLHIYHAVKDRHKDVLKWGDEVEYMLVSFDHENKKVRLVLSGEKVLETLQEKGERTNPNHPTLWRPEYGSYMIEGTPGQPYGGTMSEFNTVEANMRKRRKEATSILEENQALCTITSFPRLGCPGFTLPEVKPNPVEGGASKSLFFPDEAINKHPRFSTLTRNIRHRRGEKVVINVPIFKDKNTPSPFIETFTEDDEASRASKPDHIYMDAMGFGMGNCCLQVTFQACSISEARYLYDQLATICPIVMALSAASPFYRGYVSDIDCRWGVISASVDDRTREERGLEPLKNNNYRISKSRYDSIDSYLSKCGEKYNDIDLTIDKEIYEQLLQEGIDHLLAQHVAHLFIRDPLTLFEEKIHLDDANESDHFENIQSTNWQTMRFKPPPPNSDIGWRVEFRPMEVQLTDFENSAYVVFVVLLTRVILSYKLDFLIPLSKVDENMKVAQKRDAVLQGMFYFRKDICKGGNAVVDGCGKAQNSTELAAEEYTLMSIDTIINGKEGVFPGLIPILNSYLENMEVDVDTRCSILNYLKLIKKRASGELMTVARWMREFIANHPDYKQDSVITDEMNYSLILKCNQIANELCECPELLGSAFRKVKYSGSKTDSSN

[17] = target: Glycogen synthase kinase-3 alpha (Homo sapiens) (UniProt P49840); experiment: Binding affinity to GSK3A in human NCI-H358 cells at 1 uM by mass spectrometry based pull down assay; format: cell-based
[18] = target: Phosphoglycerate kinase 1 (Homo sapiens) (UniProt P00558); experiment: Binding affinity to PGK1 in human NCI-H358 cells at 1 uM by mass spectrometry based pull down assay; format: cell-based
Sequence of Phosphoglycerate kinase 1 (Homo sapiens) (P00558 whole entry): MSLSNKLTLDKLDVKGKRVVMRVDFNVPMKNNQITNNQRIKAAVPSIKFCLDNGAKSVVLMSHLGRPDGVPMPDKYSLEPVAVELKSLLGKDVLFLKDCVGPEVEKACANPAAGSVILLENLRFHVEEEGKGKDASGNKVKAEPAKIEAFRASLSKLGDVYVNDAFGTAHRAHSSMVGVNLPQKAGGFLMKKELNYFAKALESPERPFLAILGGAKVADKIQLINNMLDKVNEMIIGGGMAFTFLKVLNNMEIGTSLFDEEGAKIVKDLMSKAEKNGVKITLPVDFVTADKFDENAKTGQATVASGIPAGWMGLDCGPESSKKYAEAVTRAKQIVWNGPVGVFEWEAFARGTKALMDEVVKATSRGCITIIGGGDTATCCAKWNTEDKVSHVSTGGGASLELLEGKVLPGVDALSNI

Sequence of Tyrosine-protein kinase receptor UFO (Homo sapiens) (P30530 whole entry, the tested form may be a part): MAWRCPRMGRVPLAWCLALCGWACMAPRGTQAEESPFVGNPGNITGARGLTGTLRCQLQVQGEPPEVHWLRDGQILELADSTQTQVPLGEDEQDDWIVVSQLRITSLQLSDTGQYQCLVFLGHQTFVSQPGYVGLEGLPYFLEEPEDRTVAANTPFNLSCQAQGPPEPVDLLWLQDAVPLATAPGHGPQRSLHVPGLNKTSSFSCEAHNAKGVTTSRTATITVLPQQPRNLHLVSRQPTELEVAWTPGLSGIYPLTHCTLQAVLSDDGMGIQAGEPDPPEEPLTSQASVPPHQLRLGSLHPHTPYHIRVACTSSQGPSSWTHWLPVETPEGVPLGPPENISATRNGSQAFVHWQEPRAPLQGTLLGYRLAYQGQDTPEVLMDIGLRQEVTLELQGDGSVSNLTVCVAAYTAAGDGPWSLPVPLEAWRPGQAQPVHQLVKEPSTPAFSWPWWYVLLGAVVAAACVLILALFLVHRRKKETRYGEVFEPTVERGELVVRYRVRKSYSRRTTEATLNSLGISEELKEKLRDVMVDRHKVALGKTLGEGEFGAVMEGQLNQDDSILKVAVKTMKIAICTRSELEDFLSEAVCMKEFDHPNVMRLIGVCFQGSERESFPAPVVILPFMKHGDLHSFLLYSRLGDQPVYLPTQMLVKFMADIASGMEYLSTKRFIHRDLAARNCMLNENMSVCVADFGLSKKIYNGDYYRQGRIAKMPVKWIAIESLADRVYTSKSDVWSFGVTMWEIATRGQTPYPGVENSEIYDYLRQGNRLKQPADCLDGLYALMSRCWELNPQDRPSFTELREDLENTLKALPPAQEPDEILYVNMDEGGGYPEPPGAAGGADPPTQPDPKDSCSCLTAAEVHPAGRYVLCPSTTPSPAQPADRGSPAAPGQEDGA

C=CC(=O)Nc1ccccc1Nc1nc(Nc2ccc(N3CCN(C)CC3)cc2)ncc1Cl
27.2%: inhibition [1]

COc1cc(O)c2c(c1)/C=C/C[C@H](O)[C@H](O)C(=O)/C=C\C[C@H](C)OC2=O
0.55%: Activity [3]
0.6%: Activity [4]
4.2%: Activity [2]
3.8%: Activity [5]

C=CC(=O)Nc1ccccc1Nc1nc(Nc2ccc(N3CCN(CCOCCOCCOCCNC(=O)CCCC[C@@H]4SC[C@@H]5NC(=O)N[C@@H]54)CC3)cc2)ncc1Cl
active: Activity [6] | Activity [7] | Activity [8] | Activity [9] | Activity [10] | Activity [11] | Activity [12] | Activity [13] | Activity [14] | Activity [15] | Activity [16] | Activity [17] | Activity [18]
